{"source": "ChEMBL document CHEMBL4011632", "about": "“Design, Synthesis, and Evaluation of Thiazolidine-2,4-dione Derivatives as a Novel Class of Glutaminase Inhibitors” (J Med Chem, 2017)", "key": {"[1]": {"test": "Volume of distribution at steady state in Sprague-Dawley rat at 2 mg/kg, iv by HPLC-MS analysis", "assay_type": "ADME, organism-based", "conditions": "in vivo, read-out: Vdss", "method_in_brief": "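Male rats (330−380 g, 9−10 weeks old), quarantined 1 week, jugular-vein cannula implanted 1 day before dosing; n = 3. Single iv dose in DMA/PEG400 (20%/80%, v/v). Blood (100 μL) was drawn via cannula at 0, 2, 5, 15, 30 min and 1, 2, 4, 6, 8, 24 h and kept on ice. Plasma was analysed by HPLC−MS/MS. Vss came from noncompartmental analysis.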"}, "[2]": {"molecular_target": "T1, Glutaminase liver isoform, mitochondrial (Homo sapiens) (UniProt Q9UI32)", "T1 sequence (whole entry)": "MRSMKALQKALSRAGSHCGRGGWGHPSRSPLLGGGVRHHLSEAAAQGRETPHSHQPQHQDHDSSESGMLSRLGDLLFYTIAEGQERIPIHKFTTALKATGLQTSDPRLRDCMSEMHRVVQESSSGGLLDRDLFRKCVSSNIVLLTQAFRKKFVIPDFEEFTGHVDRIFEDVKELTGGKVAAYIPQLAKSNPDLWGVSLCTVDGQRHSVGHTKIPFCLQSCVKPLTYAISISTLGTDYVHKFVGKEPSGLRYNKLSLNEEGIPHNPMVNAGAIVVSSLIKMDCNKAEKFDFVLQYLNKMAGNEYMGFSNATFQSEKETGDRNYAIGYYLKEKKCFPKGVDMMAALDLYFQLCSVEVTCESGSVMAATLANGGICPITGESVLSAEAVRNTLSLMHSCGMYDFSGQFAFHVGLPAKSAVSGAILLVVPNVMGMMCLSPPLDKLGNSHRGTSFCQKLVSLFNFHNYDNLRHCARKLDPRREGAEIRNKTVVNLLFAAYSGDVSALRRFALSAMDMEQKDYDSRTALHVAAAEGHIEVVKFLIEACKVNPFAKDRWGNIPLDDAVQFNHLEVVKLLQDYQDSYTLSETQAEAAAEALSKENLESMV", "test": "Inhibition of human GLS2 in GLS1 deficient human Aspc-1 cells assessed as decrease in cellular glutamate production at 3.13 to 100 uM after 4 hrs by amplex red glutamic acid assay", "method_in_brief": "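GLS-knockout AsPC-1 cells made with GLS-KO ZFN mRNA, single-cell cloned, and grown in glutamine-free RPMI 1640 with 10% FBS. Cells seeded at 30 000/well and grown 24 h at 37 °C. Treated 4 h with 1% DMSO vehicle or 3.13−100 μM inhibitor, washed with PBS, and lysed in NP-40 buffer (4 °C, 20 min). Lysate glutamate measured by Amplex Red. Three independent experiments in duplicate.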"}, "[3]": {"test": "AUC (0 to infinity) in Sprague-Dawley rat at 10 mg/kg, po by HPLC-MS analysis", "assay_type": "ADME, organism-based", "design": "dose 10 mg/kg, time infinity, route oral", "conditions": "in vivo", "method_in_brief": "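Male rats (330−380 g, 9−10 weeks old), jugular-vein cannulated 1 day before dosing, n = 3. Oral dose given in 1% CMC/0.5% Tween-80. Blood (100 μL) taken via cannula at 0, 15 and 30 min and 1, 2, 4, 6, 8 and 24 h, kept on ice. Plasma analysed by HPLC−tandem MS. Parameters from noncompartmental analysis.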"}, "ASPC1 [4]": {"test_system": "ASPC1", "test": "Anticlonogenic activity against human Aspc-1 cells at 2 uM after 21 days by crystal violet staining based assay relative to control", "assay_type": "functional", "conditions": "ASPC1, 504 h", "method_in_brief": "(§1)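 Anchorage-dependent colony formation: AsPC-1 cells seeded at 1000 cells/well in six-well plates and treated with compound. Colony formation is expressed as percent of vehicle treatment. Mean ± SD from at least three independent experiments, each in duplicate.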"}, "MDA-MB-231": {"test_system": "MDA-MB-231", "test": "Growth inhibition of human MDA-MB-231 cells after 72 hrs by MTS assay", "assay_type": "functional, cell-based", "conditions": "MDA-MB-231, 72 h", "method_in_brief": "(§2)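 Growth inhibition by MTS viability read-out. Cells seeded in 96-well plates at 4000/well (AsPC-1) or 8500/well (MDA-MB-231). Mean ± SD from at least three independent experiments, each in duplicate.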"}, "ASPC1 [5]": {"test_system": "ASPC1", "test": "Antitumor activity against human Aspc-1 cells xenografted in Balb/cAnN.Cg-Foxn1nu/CrlNarl mouse assessed as tumor growth inhibition at 25 mg/kg, ip once daily administered for 5 days followed by 2 days without dosing for 43 days relative to control", "assay_type": "functional", "conditions": "read-out: TGI", "method_in_brief": "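Male nude mice (7−8 weeks, 18−22 g) received 4.5 × 10^6 AsPC-1 cells sc in the right flank, in HBSS mixed 1:1 with Matrigel. Mice were randomized once mean tumor reached ~100 mm3 (day 1). Dosing was ip once daily, 5 days on/2 days off, with 2% DMSO/PBS as vehicle. Tumors were measured twice weekly, V = ab²/2. %TGI = [1 − ((Tt − T0)/(Ct − C0))] × 100 from median volumes; Student's t test.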"}, "[6]": {"test": "Terminal half life in Sprague-Dawley rat at 10 mg/kg, po by HPLC-MS analysis", "assay_type": "ADME, organism-based", "conditions": "in vivo, read-out: beta t1/2 (converted)", "method_in_brief": "(§3)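 Male rats (330−380 g, 9−10 weeks old), jugular-vein cannulated 1 day before dosing, n = 3. Dosed iv in DMA/PEG400 (20%/80%, v/v) or po in 1% CMC/0.5% Tween-80. Blood (100 μL) drawn at 0, 2 min, 5 min (iv only), 15 and 30 min, and 1, 2, 4, 6, 8 and 24 h. Plasma measured by LC-MS/MS; parameters from noncompartmental analysis.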"}, "[7]": {"test": "Oral bioavailability in Sprague-Dawley rat at 10 mg/kg by HPLC-MS analysis", "assay_type": "ADME, organism-based", "conditions": "in vivo", "method_in_brief": "as §3"}, "[8]": {"test": "Terminal half life in Sprague-Dawley rat at 2 mg/kg, iv by HPLC-MS analysis", "assay_type": "ADME, organism-based", "conditions": "in vivo, read-out: beta t1/2 (converted)", "method_in_brief": "as §3"}, "ASPC1 [9]": {"test_system": "ASPC1", "test": "Growth inhibition of human Aspc-1 cells after 72 hrs by MTS assay", "assay_type": "functional, cell-based", "conditions": "ASPC1, 72 h", "method_in_brief": "as §2"}, "[10]": {"test": "Inhibition of recombinant human His-tagged KGA K507A mutant expressed in Escherichia coli BL21(DE3)pLysS using glutamine substrate preincubated for 10 mins followed by substrate addition measured after 60 mins"}, "[11]": {"test": "Tmax in Sprague-Dawley rat at 10 mg/kg, po by HPLC-MS analysis", "assay_type": "ADME, organism-based", "conditions": "in vivo", "method_in_brief": "as §3"}, "[12]": {"test": "AUC (0 to infinity) in Sprague-Dawley rat at 2 mg/kg, iv by HPLC-MS analysis", "assay_type": "ADME, organism-based", "design": "dose 2 mg/kg, route intravenous, time infinity", "conditions": "in vivo", "method_in_brief": "as §3"}, "[13]": {"test": "Inhibition of recombinant human His-tagged KGA R387L mutant expressed in Escherichia coli BL21(DE3)pLysS using glutamine substrate preincubated for 10 mins followed by substrate addition measured after 60 mins"}, "[14]": {"test": "Cmax in Sprague-Dawley rat at 10 mg/kg, po by HPLC-MS analysis", "assay_type": "ADME, organism-based", "design": "dose 10 mg/kg, route oral", "conditions": "in vivo", "method_in_brief": "as §3"}, "ASPC1 [15]": {"test_system": "ASPC1", "test": "Synergistic cytotoxicity against human Aspc-1 cells assessed as reduction in cell viability at ED50 in presence of doxorubicin by MTS assay", "assay_type": "functional", "method_in_brief": "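AsPC-1 cells treated with compound combinations and viability read by MTS. Combination index at ED50, ED75 and ED90 calculated by the Chou−Talalay method. CI = 1 additive, <1 synergism, >1 antagonism. Representative of three independent experiments.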"}, "[16]": {"test": "Inhibition of recombinant human His-tagged KGA S384A mutant expressed in Escherichia coli BL21(DE3)pLysS using glutamine substrate preincubated for 10 mins followed by substrate addition measured after 60 mins"}, "ASPC1 [17]": {"test_system": "ASPC1", "test": "Anticlonogenic activity against human Aspc-1 cells at 10 uM after 21 days by crystal violet staining based assay relative to control", "assay_type": "functional", "conditions": "ASPC1, 504 h", "method_in_brief": "as §1"}, "[18]": {"test": "Inhibition of recombinant human His-tagged KGA R387A mutant expressed in Escherichia coli BL21(DE3)pLysS using glutamine substrate preincubated for 10 mins followed by substrate addition measured after 60 mins"}}, "note": "Activity calls are given as the source filed them. The rule behind the calls is not given here.", "data": [{"smiles": "O=C(Cc1ccccc1)Nc1nnc(CCSCCc2nnc(NC(=O)Cc3ccccc3)s2)s1", "values": [{"measurement": "Vd", "setting": "[1]", "result": 8.8, "unit": "L/kg"}, {"measurement": "inhibition", "setting": "[2]", "result": "inactive"}, {"measurement": "AUC(0-inf)", "setting": "[3]", "result": 73, "unit": "ng·h/mL"}, {"measurement": "inhibition at 2 µM", "setting": "ASPC1 [4]", "result": 41, "unit": "%"}, {"measurement": "IC50", "setting": "MDA-MB-231", "result": 6.8, "unit": "µM"}, {"measurement": "inhibition in vivo at 25 mg/kg", "setting": "ASPC1 [5]", "result": 55, "unit": "%"}, {"measurement": "half-life", "setting": "[6]", "result": 120, "unit": "min"}, {"measurement": "bioavailability", "setting": "[7]", "result": 2, "unit": "%"}, {"measurement": "half-life", "setting": "[8]", "result": 318, "unit": "min"}, {"measurement": "IC50", "setting": "ASPC1 [9]", "result": 10.2, "unit": "µM"}, {"measurement": "IC50", "setting": "[10]", "result": 66, "unit": "nM"}, {"measurement": "Tmax", "setting": "[11]", "result": 42, "unit": "min"}, {"measurement": "AUC(0-inf)", "setting": "[12]", "result": 636, "unit": "ng·h/mL"}, {"measurement": "IC50", "setting": "[13]", "result": 345, "unit": "nM"}, {"measurement": "Cmax", "setting": "[14]", "result": 40, "unit": "ng/mL"}, {"measurement": "CI", "setting": "ASPC1 [15]", "result": "0.45 - 0.68"}, {"measurement": "IC50", "setting": "[16]", "result": 65, "unit": "nM"}, {"measurement": "inhibition at 10 µM", "setting": "ASPC1 [17]", "result": 98, "unit": "%"}, {"measurement": "IC50", "setting": "[18]", "result": 63, "unit": "nM"}]}]}
